# Experimental data published in the EternaBench riboswitch data.
# System: MS2 coat protein
# Test: apparent Kd, MS2 coat protein; higher = weaker binding; RNA-MaP array; FMN 200 µM where present
# Procedure, shortened: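 SNAP-549-labelled MS2 coat protein, doubled from 0.7 or 1.5 nM to 3 µM, was titrated over designs transcribed by stalled E. coli RNA polymerase on Illumina sequencing-chip clusters. Titrations were run without and then with constant ligand in 100 mM Tris-HCl pH 7.5, 80 mM KCl, 4 mM MgCl2, BSA, DTT, yeast tRNA and Tween-20. The apparent Kd is the median of filtered per-cluster fits to green signal normalised to red-channel RNA signal and control-cluster median Fmax.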
# [1] = designed as: OFF switch for flavin mononucleotide, no ligand
# [2] = ligand present: flavin mononucleotide, designed as: OFF switch for flavin mononucleotide
# [3] = designed as: ON switch for flavin mononucleotide, no ligand
# [4] = ligand present: flavin mononucleotide, designed as: ON switch for flavin mononucleotide
Sequence,apparent Kd [1] [nM],apparent Kd [2] [nM],apparent Kd [3] [nM],apparent Kd [4] [nM]
AAAUUAGUUGUAGGAUAUCGGUCGAACAUCUCACGAGAAGGGCAACAUGAGGAUCACCCAUGUAGGUCGCCUACGUAAGAUCGC,5.84,6.71,–,–
AUUUUACAUGAGGAUCACCCAUGUUUUGGUGGAUCAGGAUAUAAAUUGAAUGAGUUUUAGUUAGAAGGGAUAUUUA,–,–,67.2,99
GUACAGCGACAUGAGGAUCACCCAUGUAGCCGCCGAUCGUCGCAGGAUAUGGCAAAGGUUAACAGUCAGAAGGGUGAUGUUCGA,–,–,73.6,41.3
AACUUCCCGUCAGGAUAUCGCCGUAGGUCCUCGGGUCUCGCCGUCAUACAUGAGGAUCACCCAUGUGAGAAGGGACGGGAUUCA,21.8,117,–,–
AAACACGGACAUGAGGAUCACCCAUGUGGCGAAAGCCUUGGAAGAAGGCCGAUUGCAAAGCAAUCGGAGGAUAUUCAUACCGUG,–,–,–,5.57
AAAGUCUAUUGAGGAUAUCGUUAUCAAAGAUAAUGAGAAGGCAAACAAUCAUGAGGACAUGAGGAUCACCCAUGUUGUGACCAU,–,–,22.3,13.4
CGAAGUCCGUAGAAGGGUGACAUGAGGAUCACCCAUGUGCGAGCGGAGGGAGUCAUCGGCUCGCCACAGGAUAUACGGAGCACG,–,–,58.1,49.2
AAUAUUUAUUGAGGAUAUUCAUACACUGUAUACGGAGAAGGCAAUCAAUCAUGAGGACAUGAGGAUCACCCAUGUUGUGACCAU,–,–,10.7,9.69
AAGUCGUGAGGAUAUACAUGCAUAUACAUUUAUGUAAAACUACAUGAGGAUCACCCAUGUAGAAGGCACGAAUA,17.6,16.1,–,–
CCCAAACUUGGGCUUGGUGGUGCAUAGGAUAUCCUUGAACAUGAGGAUCACCCAUGUGCAACUGUGGAGAAGGGUGCAGGGCCU,–,–,362,88.4
UGGUACAUCGGAGGAUAUCGUGUGUAAACAUGAGGAUCACCCAUGUCAUACGAGAGUAUGUAGAUCGAGAAGGCCGAUGUACCU,–,–,16.7,16.2
CUCGUGUAAGGAUAUACGAGUCACGGAAAUAAACCGUGAAGGUAGAAGGUACAUGAGGAUCACCCAUGUAAAAC,40,347,–,–
UUUCCACAUGAGGAUCACCCAUGUCAGGAUAUUAGAUCUAUUUAUACAUAUAAUUAUUUAAGAAGGGACACUAA,18.1,16.9,–,–
ACGGUGGUCACAGGAUAUCCGGCGCGCGUGCCUGGAGAAGGGUGACUCAGAACCACAUGAGGAUCACCCAUGUGCCUUGCCGUA,–,–,169,49.2
UCUAUCAGAGGAUAUACAUGAGGAUCACCCAUGUCAGUCGAACGGGAUGGAAGGUUAGGUAGAAGGUUGUAGAU,39.8,41.2,–,–
GUAGCUAUUAUUAUACAUGAGGAUCACCCAUGUUACAUGUGUAAGGAUAUUGAAGUUUUUAUAAUCAAGAAGGUACUAUGCUAC,–,–,16.8,9.2
UGUCGGAGCAGAGGAUAUUACAUGAGGAUCACCCAUGUAUGAACCAAUAGCUGGAAACAGCUAUGUAAGAAGGCUGCUCCGACA,5.31,9.42,–,–
ACGUCGAGCCAGAAGGCAACAUGAGGAUCACCCAUGUAGUCCGGCUCGUGUUGAGGAUAUGGCACCCGCGCUGAAGGCGCAGGU,5.43,7.55,–,–
CAGAAGUCAGGAUAUCCAUGGCGGCACUUGCGUGGUGGCGUGGAGAAGGGACAUGAGGAUCACCCAUGUAAAGG,171,237,–,–
UAAAAGCGAGGAUAUACAUGAGGAUCACCCAUGUGAAAGAAAAAUAAAAAAAAAAAAAGUAGAAGGCGCUAAAA,62.1,58.4,–,–
ACAAAUUAGUGAGGAUAUGCAUAAUUUAUAACUGCAGAAGGCACAAACCUCAAGACAUGAGGAUCACCCAUGUGGAAUAUAGAU,73,182,–,–
UGGAUGUAAGAGAAGGAGGACUUCAUGAGGAUCACCCAUGUGUUAGUACUUAGGAUAUUUGACAACAUGAGGAUCACCCAUGUC,–,–,75.6,67.8
GCGCACUAAGUGAGGAUAUCGUUUAUUUAUAGGAUCGAGAAGGCACAUGAGGAUCACCCAUGUUAAACGUGCGC,18.5,13.9,–,–
AUCCGACAUGAGGAUCACCCAUGUCAGGAUAUGGACUGACACCCAAAGGGUGGAGGAACCAGAAGGGACUGGGC,36,68.1,–,–
AGUAAGAUGCAGAAGGUGUUAGCUAGAGCUACGACAUGAGGAUCACCCAUGUACUAGAAACAGUACAAGGAUAUGCAUCUUACU,–,–,18.4,6.43
CCUAAGGACACAGGAUAUAGCGUGGUGGCUGUGCUCCAACGGCGAGCGGCGCUAGAAGGGUGACCACAUGAGGAUCACCCAUGU,–,–,665,177
CAGCCCUGAGGAUAUCCCUCCUUGUACAUGAGGAUCACCCAUGUUCUCCUCUGGGCUUUGGGAGAAGGCAGGUCUC,26.8,26.4,–,–
AAAAAACAUGAGGAUCACCCAUGUGAGGAUAUCUGUAUCCAAAAGGAAGUGUAGGAUCAGAGAAGGCACUAGGA,68.1,123,–,–
